An excerpt weighted towards active compounds, which were near 3.7% of everything screened.
KCNK9 block: KCNK9 potassium channel inhibitors, primary screen, HEK293 cells, thallium flux | Potassium channel subfamily K member 9 (Homo sapiens), Q9NPC2 | B-score at 10 µM | 310,000 compounds, 1.2% hits | FluxOR thallium flux fluorescence; stronger effect = lower value;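 active = ratio B-score over 3 SD below the library mean, with starting fluorescence within 5 SD of its mean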;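 also: negative B-score means less thallium flux so channel inhibition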
KCNQ1 act: potentiators or activators of KCNQ1 channel, primary screen, cell-based, thallium flux, high-throughput; B-score at 10 µM; AID 2648, 2010; 310,000 compounds, 0.35% hits; CHO-K1 KCNQ1, thallium flux FluxOR fluorescence; stronger effect = higher value; Potassium voltage-gated channel subfamily KQT member 1 (Homo sapiens), P51787;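 active = fluorescence ratio B-score, a plate-corrected score, at least three library SD, with initial intensity B-score within 5 SD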
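Assay system: CHO-K1 cells stably expressing KCNQ1. Medium: assay buffer for compound exposure, DMSO matched across wells. Timing: 37 °C overnight plating, 90-min dark dye load, 20-min compound pretreatment. Signal: kinetic FluxOR fluorescence, 10 s baseline plus 110 s post-stimulus.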
KCNK3 inh: human KCNK3 channel inhibitors, primary screen, CHO cells, FluxOR thallium flux, B-score | FluxOR fluorescence; stronger effect = lower value | B-score at 10 µM | 340,000 compounds, 0.84% hits | AID 602410, 2012;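 active = B-score under library mean minus 4 SD, starting fluorescence ratio at most library mean plus 5 SD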;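 also: more negative B-score means stronger inhibition of thallium flux through KCNK3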
Kir21 inh: inhibitors of mouse Kir2.1 inward-rectifier potassium channel; Inward rectifier potassium channel 2 (Mus musculus), P35561; B-score at 10 µM; HEK293-Kir2.1, FluxOR thallium flux fluorescence; stronger effect = lower value; 310,000 compounds, 0.85% hits;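 active = fluorescence ratio B-score at or below minus 3 SD of library scores, with starting-brightness B-score within 2 SD, cut at about -4.2 in these data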;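 also: channel flux triggered by added potassium and thallium sulfate stimulus; B-score of peak minus minimum fluorescence over baseline after thallium stimulus; more negative B-score means stronger Kir2.1 block with less thallium influx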
Target sequence (P35561 whole entry, looked up): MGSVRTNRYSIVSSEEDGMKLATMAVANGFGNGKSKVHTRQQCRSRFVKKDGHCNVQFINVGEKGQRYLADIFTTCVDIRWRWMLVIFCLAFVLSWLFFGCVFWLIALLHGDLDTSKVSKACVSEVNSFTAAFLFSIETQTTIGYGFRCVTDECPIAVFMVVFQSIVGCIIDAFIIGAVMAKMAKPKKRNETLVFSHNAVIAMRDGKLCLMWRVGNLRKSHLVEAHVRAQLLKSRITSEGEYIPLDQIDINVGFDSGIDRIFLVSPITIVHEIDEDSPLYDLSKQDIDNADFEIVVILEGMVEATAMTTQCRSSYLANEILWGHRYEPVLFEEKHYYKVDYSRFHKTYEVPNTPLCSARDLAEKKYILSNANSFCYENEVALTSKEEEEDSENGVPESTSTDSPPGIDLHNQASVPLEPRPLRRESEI
hERG rescue: hERG rescue from dofetilide block, primary screen, cell-based, CHO-hERG, FluxOR thallium flux, dofetilide IC70; Voltage-gated inwardly rectifying potassium channel KCNH2 (Homo sapiens), Q12809; dofetilide IC70 present; activation (rescue from dofetilide block), less the hit threshold, % at 10 µM; 310,000 compounds, 0.51% hits; AID 1511, 2009;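 active = activation above the mean of controls blocked by dofetilide plus 5 SD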;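 also: thallium influx through hERG after potassium depolarization seen as dye fluorescence rise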
KCNQ1 block: inhibitors of human KCNQ1 channel, primary screen, cell-based, thallium flux, high-throughput | Potassium voltage-gated channel subfamily KQT member 1 (Homo sapiens), P51787 | 310,000 compounds, 1.3% hits | B-score at 10 µM | AID 2642, 2010 | CHO-K1 KCNQ1, FluxOR thallium flux fluorescence; stronger effect = higher value;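 active = compounds whose thallium flux B-score, printed positive for inhibition, exceeds three library SD while starting fluorescence stays within three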;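 also: channel opened by potassium depolarization with thallium stimulus after 20 min compound exposure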
Starred values were filed as active, the others as inactive.

O=C(Cc1cccs1)NC(c1ccccc1)c1ccccc1 was read as KCNK9 block inactive, KCNQ1 act inactive, KCNK3 inh inactive, Kir21 inh -0.07, hERG rescue -9 and KCNQ1 block inactive.
For O=S(=O)(c1ccccc1)c1nc(-c2cccs2)oc1NCCCn1ccnc1 the results were KCNK9 block inactive, KCNQ1 act inactive, KCNK3 inh inactive, Kir21 inh -2.8, hERG rescue -19 and KCNQ1 block inactive.
O=C(Oc1ccc(/C=N/Nc2ccccc2)cc1)c1ccccc1 was read as KCNK9 block inactive, KCNQ1 act inactive, KCNK3 inh inactive, Kir21 inh -4.6*, hERG rescue -13 and KCNQ1 block inactive.
O=S(=O)(c1ccc(F)c(F)c1)N1CCCc2ccccc21 was read as KCNK9 block inactive, KCNQ1 act inactive, KCNK3 inh inactive, Kir21 inh -5.4*, hERG rescue -5 and KCNQ1 block inactive.
Cc1ccsc1C(=O)OC(C)C(=O)Nc1ccc(Cl)cn1 (centres undefined) was read as KCNK3 inh inactive.
Screening CC(C)(C)C(=O)/C(=C\c1ccc([N+](=O)[O-])cc1)n1cncn1 returned KCNK9 block inactive, KCNQ1 act inactive, Kir21 inh -7.3*, hERG rescue -6 and KCNQ1 block inactive.
Screening COc1ccc(C(=O)Nc2cc(Cl)ccc2-n2cncn2)c(OC)c1OC returned KCNK3 inh inactive.
Screening Cc1ccc(C)c(S(=O)(=O)Nc2ccc(C(=O)N3CCCCC3)cc2)c1 returned KCNK9 block inactive, KCNQ1 act inactive, KCNK3 inh inactive, Kir21 inh -0.01, hERG rescue -8 and KCNQ1 block inactive.
For CCOc1cc(C(=O)NC)cc(OCC)c1OCC the results were KCNK9 block inactive, KCNQ1 act inactive, KCNK3 inh inactive, Kir21 inh 1.6, hERG rescue 9.7* and KCNQ1 block inactive.
Clc1ccc(-c2c[n+](Cc3ccc(Cl)cc3Cl)c3n2CCCCC3)cc1 was read as KCNK9 block inactive, KCNQ1 act inactive, KCNK3 inh inactive, Kir21 inh -0.58, hERG rescue -20 and KCNQ1 block 7*.
S=C(Nc1ccccc1)Nc1cc(Cl)ccc1Oc1ccccc1 was read as KCNK9 block inactive, KCNQ1 act inactive, KCNK3 inh inactive, Kir21 inh -1.3, hERG rescue -7 and KCNQ1 block 9*.
Screening CCCCCCOc1ccc(/C(C)=N/NC2=NCCN2)cc1[N+](=O)[O-] returned KCNK9 block inactive, KCNQ1 act inactive, KCNK3 inh inactive, Kir21 inh 0.81, hERG rescue -21 and KCNQ1 block inactive.
`O=C(Nc1ccccc1N1CCN(C(=O)c2ccc(Cl)cc2)CC1)c1ccc([N+](=O)[O-])o1` gave KCNK9 block inactive, KCNQ1 act inactive, KCNK3 inh -11*, Kir21 inh -0.14, hERG rescue -15 and KCNQ1 block inactive.
`COC(=O)c1ccc(COc2ccccc2OC)o1` gave KCNK9 block inactive, KCNQ1 act inactive, KCNK3 inh inactive, Kir21 inh 0.11, hERG rescue -5 and KCNQ1 block inactive.
Screening CC(=O)N/C(=C/c1ccc2c(c1)OCO2)C(=O)O returned KCNK9 block inactive, KCNQ1 act 9*, KCNK3 inh inactive, Kir21 inh 2, hERG rescue -8 and KCNQ1 block inactive.
For CCn1c(=O)c2cc(C(=O)N(C)c3cc(C)ccc3OC)sc2c2ccccc21 the results were KCNK9 block -15*, KCNQ1 act inactive, KCNK3 inh inactive, Kir21 inh -0.93, hERG rescue -13 and KCNQ1 block inactive.
COc1ccc(CCNC(=O)COC(=O)/C=C/c2ccc3c(c2)OCO3)cc1OC was read as KCNK3 inh inactive.
`CCCOc1ccc(C(=O)Nc2ccc(S(=O)(=O)NC3=NCCCCC3)cc2)cc1` gave KCNK9 block inactive, KCNQ1 act inactive, KCNK3 inh inactive, Kir21 inh 1.5, hERG rescue -17 and KCNQ1 block inactive.
CCOC(=O)c1c(NC(=O)c2ccc(C)cc2)sc2c1CC(C)(C)OC2 was read as KCNK9 block inactive, KCNQ1 act inactive, KCNK3 inh inactive, Kir21 inh 0.97, hERG rescue -7 and KCNQ1 block 8*.
`N/C(Cc1ccc(Cl)cc1Cl)=N\OC(=O)c1cccs1` gave KCNK9 block inactive, KCNQ1 act inactive, KCNK3 inh inactive, Kir21 inh -0.09, hERG rescue -19 and KCNQ1 block inactive.
`Cc1ccc(/C=C/C(=O)c2ccccc(=O)c2O)c(C)c1` gave KCNK9 block inactive, KCNQ1 act 19*, KCNK3 inh inactive, Kir21 inh -1.2, hERG rescue 26* and KCNQ1 block inactive.
Screening COc1ccc(C(CNC(=O)c2ccc3c(c2)OCCO3)N(C)C)cc1 (centres undefined) returned KCNK9 block inactive, KCNQ1 act inactive, KCNK3 inh inactive, Kir21 inh -2.6, hERG rescue -6 and KCNQ1 block inactive.
Screening O=C(NCc1ccccn1)c1cc(-c2ccc(Cl)cc2)oc1C(F)(F)F returned KCNK9 block -7.4*, KCNQ1 act inactive, KCNK3 inh inactive, Kir21 inh -0.8, hERG rescue -12 and KCNQ1 block inactive.
Screening COc1ccc(-n2cccc2/C=C/[N+](=O)[O-])cc1 returned KCNK9 block inactive, KCNQ1 act inactive, KCNK3 inh inactive, Kir21 inh -4.8*, hERG rescue -9 and KCNQ1 block inactive.
Screening Cc1ccc(-c2cc(C(=O)N/N=C/C(Br)=C/c3ccccc3)n[nH]2)o1 returned KCNK9 block -7*, KCNQ1 act inactive, KCNK3 inh inactive, Kir21 inh -2.5, hERG rescue -12 and KCNQ1 block inactive.
`O=c1[nH]c(N/N=C\c2ccc3c(c2)OCO3)nc2ccccc12` gave KCNK9 block inactive, KCNQ1 act inactive, KCNK3 inh inactive, Kir21 inh 0.32, hERG rescue -6 and KCNQ1 block inactive.
